Converted amounts (≈) assume the structure as drawn. The source made the active and inactive calls.

The values below come from ChEMBL document CHEMBL1146521, “Sesquiterpene lactones from Anthemis altissima and their anti-Helicobacter pylori activity” (2003).

The subject of one test is Proteus mirabilis. Nature of the test: Antimicrobial activity against Proteus mirabilis isolates after 36 hrs under aerobic condition by microdilution method. The format is functional. The method, boiled down: (§1)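 Bacteria grown overnight at 37 °C in tryptone soya broth (~10^9 cells/mL), then diluted in sterile saline to about 1.0 × 10^5 per well. Broth serial microdilution with compounds predissolved in DMSO, at final […]; DMSO ≤1%. Incubated 36 h at 37 °C. MIC = lowest concentration with no visible growth under binocular microscope. Inocula checked on TSA. Controls: DMSO, streptomycin.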
(In general: Broth dilution looks for growth in wells or tubes with falling amounts of substance.)

Test [1] concerns Helicobacter pylori. The experiment in a line: Antimicrobial activity against Helicobacter pylori isolates after 3 days under microaerobic condition by microdilution method.
Another test deals with Pseudomonas aeruginosa. The experiment in a line: Antimicrobial activity against Pseudomonas aeruginosa ATCC 27853 after 36 hrs under aerobic condition by microdilution method. The format is functional, organism-based. The method, boiled down:
as §1

The next test concerns Staphylococcus aureus. The experiment in a line: Antimicrobial activity against Staphylococcus aureus ATCC 6538 after 36 hrs under aerobic condition by microdilution method. The settings on record: ATCC 6538, 36 h. The test is classed as functional. The method, boiled down:
as §1

Another test relates to Bacillus cereus. Nature of the test: Antimicrobial activity against Bacillus cereus isolate after 36 hrs under aerobic condition by microdilution method. The format is functional. The method, boiled down: as §1
For the next test, the system named is Micrococcus flavus. The experiment in a line: Antimicrobial activity against Micrococcus flavus ATCC 10240 after 36 hrs under aerobic condition by microdilution method. The format is functional. The settings on record: ATCC 10240, 36 h. The method, boiled down:
as §1

The subject of a further test is Escherichia coli. Nature of the test: Antimicrobial activity against Escherichia coli ATCC 35218 after 36 hrs under aerobic condition by microdilution method. The test is classed as functional. Conditions: ATCC 35218, 36 h. The method, boiled down:
as §1

The subject of test [2] is Helicobacter pylori. The experiment in a line: Antimicrobial activity against Helicobacter pylori isolates after 36 hrs under […] condition by microdilution method. The test is classed as functional.

In general, MIC refers to the smallest concentration in the dilution series that meets the test's criterion for growth inhibition. For the compound `O=C(/C=C/c1ccc(O)c(O)c1)O[C@@H]1C[C@](O)(C(=O)O)C[C@@H](O)[C@H]1O` [CHLOROGENIC ACID], the outcome with Proteus mirabilis and with Pseudomonas aeruginosa was inactive. Further, in the test on Helicobacter pylori [1], the MIC was 6.25 µg/mL (≈ 17.6 µM).
`C=C1C(=O)O[C@H]2C[C@@]3(C)[C@H](O)CCC(=C)[C@@H]3[C@@H](O)[C@H]12`: the MIC in the test on Staphylococcus aureus, against Bacillus cereus, in the test with Micrococcus flavus, against Helicobacter pylori [1] and in the test on Escherichia coli was 50 µg/mL (≈ 189 µM) each time. Moreover, the outcome in the test with Proteus mirabilis and in the test on Pseudomonas aeruginosa was inactive.
For `C=C1C(=O)O[C@H]2C[C@@]3(C)[C@H](C(C)=CC[C@@H]3O)[C@@H](O)[C@H]12` [ALTISSIN], the values for the MIC in the test with Staphylococcus aureus, against Bacillus cereus and against Helicobacter pylori [1] were 50 µg/mL (≈ 189 µM), 12.5 µg/mL (≈ 47.3 µM) and 50 µg/mL (≈ 189 µM), respectively. The result in the test with Proteus mirabilis and with Pseudomonas aeruginosa was inactive.
`O=C1C[C@@H](c2ccc(O)c(O)c2)Oc2cc(O)cc(O)c21` [ERIODICTYOL]: the outcome in the test with Proteus mirabilis and with Pseudomonas aeruginosa was inactive. The compound also gave an MIC in the test with Helicobacter pylori [1] of 50 µg/mL (≈ 173 µM).
With `COc1ccc(-c2oc3cc(O)cc(O)c3c(=O)c2O)cc1` [KAEMPFERIDE], the figures for the MIC against Bacillus cereus, against Micrococcus flavus and in the test on Helicobacter pylori [1] were 25 µg/mL (≈ 83.3 µM), 50 µg/mL (≈ 167 µM) and 6.25 µg/mL (≈ 20.8 µM), respectively. Besides, the outcome in the test with Proteus mirabilis and with Pseudomonas aeruginosa was inactive.
Consider `COc1cc(O)c2c(=O)c(O)c(-c3ccc(O)c(O)c3)oc2c1` [RHAMNETIN], for which the outcome with Proteus mirabilis and in the test on Pseudomonas aeruginosa was inactive. The compound further registered an MIC in the test with Helicobacter pylori [1] of 50 µg/mL (≈ 158 µM).
As to `CN[C@@H]1[C@H](O[C@H]2[C@H](O[C@H]3[C@H](O)[C@@H](O)[C@H](N=C(N)N)[C@@H](O)[C@@H]3N=C(N)N)O[C@@H](C)[C@]2(O)C=O)O[C@@H](CO)[C@H](O)[C@H]1O` [STREPTOMYCIN], the MIC in the test with Staphylococcus aureus was 100 µg/mL (≈ 172 µM); in the test on Bacillus cereus, 100 µg/mL (≈ 172 µM); with Micrococcus flavus, 100 µg/mL (≈ 172 µM); in the test with Proteus mirabilis, 400 µg/mL (≈ 688 µM); against Escherichia coli, 200 µg/mL (≈ 344 µM).
Turning to `O=c1c(O[C@@H]2O[C@H](CO)[C@@H](O)[C@H](O)[C@H]2O)c(-c2ccc(O)c(O)c2)oc2cc(O)cc(O)c12` [ISOQUERCETIN], the result with Proteus mirabilis and in the test with Pseudomonas aeruginosa was inactive. Besides, the MIC in the test on Helicobacter pylori [1] was determined as 25 µg/mL (≈ 53.8 µM).
Turning to `O=c1cc(-c2ccc(O)cc2)oc2cc(O)cc(O)c12`, the outcome in the test on Proteus mirabilis, with Helicobacter pylori [1] and in the test on Pseudomonas aeruginosa was inactive.
For `C=C1C(=O)O[C@H]2CC(=C)[C@@H](O)CC/C(C)=C/[C@@H](O)[C@H]12` [TATRIDIN B], the MIC in the test with Staphylococcus aureus, against Bacillus cereus, against Micrococcus flavus, against Helicobacter pylori [1] and with Escherichia coli was 50 µg/mL (≈ 189 µM) each time. The outcome in the test with Proteus mirabilis and with Pseudomonas aeruginosa was inactive.
In the case of `COc1cc(-c2oc3cc(O)cc(O)c3c(=O)c2O)ccc1O`, the result with Proteus mirabilis, in the test with Helicobacter pylori [2] and with Pseudomonas aeruginosa was inactive.
In the case of `COc1c(-c2ccc(O)c(O)c2)oc2cc(O)cc(O)c2c1=O` [3-O-METHYLQUERCETIN], the result in the test on Proteus mirabilis and in the test with Pseudomonas aeruginosa was inactive. The MIC against Helicobacter pylori [1] was determined as 12.5 µg/mL (≈ 39.5 µM); in the test on Escherichia coli it was 50 µg/mL (≈ 158 µM).
`C=C1C(=O)O[C@H]2/C=C(\C)[C@@H](O)CC/C(C)=C/[C@@H](O)[C@H]12` [TATRIDIN A]: the MIC against Staphylococcus aureus came to 50 µg/mL (≈ 189 µM); in the test with Bacillus cereus, 50 µg/mL (≈ 189 µM); in the test with Helicobacter pylori [1] it was 12.5 µg/mL (≈ 47.3 µM). In addition, the outcome in the test on Proteus mirabilis and in the test with Pseudomonas aeruginosa was inactive.
Consider `COc1ccc(-c2oc3cc(O)c(OC)c(O)c3c(=O)c2OC)cc1O`, for which the outcome in the test with Proteus mirabilis and in the test with Pseudomonas aeruginosa was inactive.
On to `O=c1c(O)c(-c2ccc(O)c(O)c2)oc2cc(O)cc(O)c12` [QUERCETIN], for which the MIC with Bacillus cereus and against Helicobacter pylori [1] was 50 µg/mL (≈ 165 µM) each time. The outcome with Proteus mirabilis and in the test with Pseudomonas aeruginosa was inactive.
Regarding `O=C1c2c(O)cc(O)cc2O[C@H](c2ccc(O)c(O)c2)[C@H]1O` [(+)-TAXIFOLIN], the result with Proteus mirabilis and with Pseudomonas aeruginosa was inactive. The compound also gave a minimum inhibitory concentration (MIC) in the test with Helicobacter pylori [1] of 25 µg/mL (≈ 82.2 µM).
As for `C=C1C(=O)O[C@H]2C[C@@]3(C)[C@H](O)CC=C(C)[C@@H]3[C@@H](O)[C@H]12`, the MIC against Staphylococcus aureus was 50 µg/mL (≈ 189 µM); in the test on Bacillus cereus, 25 µg/mL (≈ 94.6 µM); against Helicobacter pylori [1], 12.5 µg/mL (≈ 47.3 µM). Besides, the outcome in the test on Proteus mirabilis and in the test on Pseudomonas aeruginosa was inactive.
